Results of several laboratories.
Lines come from different studies, so protocols differ. pIC50: −log10 of the molar value.
Cell line: A549
Read-out: cell growth or viability

Structure (SMILES)	method	time	pIC50
C=CC(=O)Nc1cc(Nc2nccc(-c3cn(C)c4ccccc34)n2)c(OC)cc1N(C)CCN(C)C	MTT	72 h	4.55
Cc1nc(Nc2ccc3c(c2)/C(=C/c2ccccc2Cl)C(=O)N3)c2ccccc2n1	MTT	–	5.25
CNC(=O)c1cc(Oc2ccc(NC(=O)Nc3ccc(Cl)c(C(F)(F)F)c3)cc2)ccn1	MTT	72 h	5.25
Cc1ccc2c(-c3cc4c(CN5CCN(Cc6ccccn6)CC5)cnc(C)c4o3)cc(=O)oc2c1	MTT	72 h	4.37
O=C(C=Cc1ccccc1)Nc1cc(-c2ccnc(N3CCC(O)CC3)c2)ccn1	MTT	72 h	7.07
Cc1nc(N(C)c2ccc3c(c2)/C(=C/c2ccccc2Cl)C(=O)N3C)c2ccccc2n1	MTT	–	5.11
C#Cc1cccc(Nc2ncnc3cc(OCCOC)c(OCCOC)cc23)c1	MTT	72 h	4.59
[NH2][Pt]([NH2])([Cl])[Cl]	MTT	–	5.02
COc1cc2ncnc(N(C)c3ccc4c(c3)/C(=C/c3cccc(Cl)c3)C(=O)N4C)c2cc1OC	MTT	–	5.23
Cc1ncc(CN2CCc3ccccc3C2)c2cc(C(=O)c3ccc4c(c3)OCCO4)oc12	MTT	72 h	4.55
C=CC(=O)N1CCN(c2nc(=O)n(-c3c(C)ccnc3C(C)C)c3nc(-c4c(O)cccc4F)c(F)cc23)[C@@H](C)C1	ATP luminescence	–	< 5.00
O=C(O)c1ccc2c(c1)nc(Nc1cccc(Cl)c1)c1ccncc12	resazurin	48 h	4.94
COc1cc2ncnc(Nc3ccc4c(c3)/C(=C/c3cccc(Cl)c3)C(=O)N4C)c2cc1OC	MTT	–	5.04
C=C(F)C(=O)N1CCN(c2nc(OC[C@@H]3CCCN3C)nc3c2CCN(c2cccc4cccc(Cl)c24)C3)C[C@@H]1CC#N	ATP luminescence	–	5.66
